According to ChEMBL document CHEMBL4342515, “Boron Accumulation in Brain Tumor Cells through Boc-Protected Tryptophan as a Carrier for Boron Neutron Capture Therapy” (ACS Med Chem Lett, 2020):
Activity calls are given as the source filed them. The calls are words filed in the database; no cut-off is given here.

How the values were obtained:
U-87 MG [1] = test: Cytotoxicity against human U87MG cells assessed as cell viability at 100 uM incubated for 24 hrs by WST-1 assay (reference value: 97 %); assay type: functional, U-87MG ATCC; conditions: read-out: Activity
[2] = Aqueous solubility of compound; assay type: physicochemical; conditions: buffer
[3] = Drug uptake in human LN229 cells at 50 uM measured upto 4 hrs by ICP-MS analysis; assay type: ADME, cell-based; conditions: ln-229, 4 h
Method in brief: (§1)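 Cellular boron accumulation was measured by ICP-MS as boron concentration (ppm) at time points over the incubation, up to 4 h. Mouse 3T3 cells served as the normal reference for the tumor/normal (T/N) ratio.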

[4] = Cytotoxicity against mouse 3T3 cells assessed as cell viability incubated for 24 hrs by WST-1 assay (reference value: 57 %); assay type: cell-based; conditions: NIH3T3 cells, read-out: Activity
[5] = Drug uptake in human U87MG cells at 50 uM measured upto 4 hrs by ICP-MS analysis; assay type: ADME, cell-based; conditions: u-87mg atcc; method in brief: as §1
LN-229 [6] = test: Cytotoxicity against human LN229 cells assessed as cell viability at 100 uM incubated for 24 hrs by WST-1 assay (reference value: 91 %); assay type: functional; conditions: LN-229, 24 h, read-out: Activity
[7] = Drug uptake in human LN229 cells at 50 uM incubated for 1 hr by ICP-MS analysis; assay type: ADME, cell-based; conditions: ln-229, 1 h
LN-229 [8] = test: Effect on LAT-1 expression in human LN229 cells at 50 uM incubated for 2 hrs by Western blot analysis; assay type: functional, cell-based
Method in brief: (§2)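 Western blot for LAT-1 protein in the three cell lines after 2 h incubation with the derivatives. Primary antibodies: LAT-1 (1:2500) and α-tubulin (1:5000) as loading reference. Qualitative comparison of expression level.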

U-87 MG [9] = test: Cytotoxicity against human U87MG cells assessed as cell viability at 50 uM incubated for 1 hr followed by neutron irradiation for 3 mins by WST-1 assay; assay type: functional, cell-based; conditions: U-87MG ATCC
U-87 MG [10] = test: Effect on LAT-1 expression in human U87MG cells at 50 uM incubated for 2 hrs by Western blot analysis; assay type: functional, cell-based; conditions: U-87MG ATCC; method in brief: as §2
LN-229 [11] = test: Cytotoxicity against human LN229 cells assessed as cell viability at 50 uM incubated for 1 hr followed by neutron irradiation for 3 mins by WST-1 assay; assay type: functional, cell-based
[12] = Ratio of drug uptake in human LN229 cells to drug uptake in mouse 3T3 cells measured at 1 hr; assay type: ADME, cell-based
[13] = Ratio of drug uptake in human LN229 cells to drug uptake in mouse 3T3 cells measured up to 4 hrs; assay type: ADME, cell-based
NIH3T3 = test: Downregulation of LAT-1 expression in mouse 3T3 cells at 50 uM incubated for 2 hrs by Western blot analysis; assay type: functional, cell-based; method in brief: as §2
[14] = Drug uptake in human U87MG cells at 50 uM incubated for 2 hrs by ICP-MS analysis; assay type: ADME, cell-based; conditions: u-87mg atcc
[15] = Ratio of drug uptake in human U87MG cells to drug uptake in mouse 3T3 cells measured up to 4 hrs; assay type: ADME, cell-based

Structure (SMILES) | viability at 100 µM (U-87 MG [1]) [%] | solubility [2] | Drug uptake [3] | viability at 24 h [4] [%] | Drug uptake [5] | viability at 100 µM (LN-229 [6]) [%] | Drug uptake [7] [ppm] | Activity (LN-229 [8]) | Activity (U-87 MG [9]) | Activity (U-87 MG [10]) | Activity (LN-229 [11]) | Ratio [12] | Ratio [13] | Activity (NIH3T3) | Drug uptake [14] [ppm] | Ratio [15]
COC(=O)C(Cc1cn(C(=O)OC(C)(C)C)c2ccc(B3OC(C)(C)C(C)(C)O3)cc12)N(C(=O)OC(C)(C)C)C(=O)OC(C)(C)C (configuration not stated) | 67.4 | Insoluble | Active | 60.2 | Active | 60.7 | 450 | inactive | Active | inactive | Active | > 9.66 | > 5 | Active | 300 | > 5
COC(=O)C(Cc1cn(C(=O)OC(C)(C)C)c2ccc(B3OC(C)(C)C(C)(C)O3)cc12)N(C(C)=O)C(=O)OC(C)(C)C (configuration not stated) | 70.2 | Insoluble | Active | 63.6 | Active | 70.8 |  |  | Active |  | Active |  |  |  | 300 | 
COC(=O)C(Cc1c[nH]c2ccc(B3OC(C)(C)C(C)(C)O3)cc12)NC(C)=O (configuration not stated) | 66.2 |  | Not Active | 60.2 | Not Active | 69.9 |  | inactive |  | inactive |  |  |  | Active |  | 
COC(=O)C(Cc1c(B2OC(C)(C)C(C)(C)O2)[nH]c2c(B3OC(C)(C)C(C)(C)O3)cccc12)N=[N+]=[N-] (configuration not stated) | 61.3 |  |  | 66.6 |  | 57.2 |  |  |  |  |  |  |  |  |  | 
N[C@@H](Cc1ccc(B(O)O)cc1)C(=O)O | 67 |  |  | 110 |  | 79.6 | < 50 | inactive | Active | inactive | Active | 2.3 |  | Active |  | 
COC(=O)C(N)Cc1c[nH]c2ccc(B3OC(C)(C)C(C)(C)O3)cc12 (configuration not stated) | 65.8 |  | Not Active | 53 | Not Active | 67.3 |  | inactive |  | inactive |  |  |  | Active |  | 
COC(=O)C(Cc1cn(C(=O)OC(C)(C)C)c2cc(B3OC(C)(C)C(C)(C)O3)ccc12)N(C(=O)OC(C)(C)C)C(=O)OC(C)(C)C (configuration not stated) | 60.1 | Insoluble | 300 ppm | 63.6 | 300 ppm | 53.2 |  | inactive | Active | inactive | Active |  | > 5 | Active |  | > 5
